High-throughput results: PubChem, several laboratories
In the library only some 4.2% were active in any assay of this set; here they are far more common.
KCC2 mod – modulates chloride dependent transport by human KCC2. KCC2 cells, thallium flux FluoZin-2 fluorescence. B-score of Tl+ flux slope (higher = more flux/activation; lower = inhibition) at 10 µM. actives 2.2% (n = 190,000);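 active means thallium flux slope and its plate-corrected score both differing from the plate sample mean at a set confidence after two filtering rounds, in either direction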;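 further: slope of fluorescence scaled to starting intensity during 10 to 20 s after thallium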
Mot1-301 SUMO – blocks SUMOylation pathway, rescuing yeast Mot1-301 growth | S. cerevisiae Mot1-301 growth rescue, ATP luminescence, 38.5C; percent above DMSO median, 100 means doubled | growth rescue, % at 18.8 µM | actives 1% (n = 320,000) | AID 2716;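 active means every valid replicate shows activation above 250% relative to neutral control wells; inactive means the rest, any valid replicate at or below 250%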;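 further: OY570 slx delta 5 strain wells were the positive control but not used for scaling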
hERG rescue – compounds protecting human hERG from proarrhythmic drug block; CHO-hERG, FluxOR thallium flux, dofetilide IC70 present; activation (rescue from dofetilide block), less the hit threshold, % at 10 µM; actives 0.51% (n = 310,000); AID 1511;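 active means activation above the mean of controls blocked by dofetilide plus 5 SD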;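 further: thallium influx through hERG after potassium depolarization seen as dye fluorescence rise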
AI-2 QS modul – modulates the Vibrio harveyi AI-2 quorum sensing system; Vibrio harveyi JMH597 AI-2 luminescence/OD600 ratio, 9 h; stronger effect = lower value; strain lacks LuxN and CqsS sensors; 0 = neutral-control median; activity change, % at 7.5 µM; actives 0.4% (n = 300,000); AID 2094; in the data active means activity change below about -75%, passing the limit was not always enough;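 further: luminescence divided by OD600 gain over 9 h not by final OD600 alone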
KCNQ1 inh – blocks the human KCNQ1 potassium channel. actives 1.3% (n = 310,000). CHO-K1 KCNQ1, FluxOR thallium flux fluorescence; stronger effect = higher value. B-score at 10 µM. AID 2642;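 active means compounds whose thallium flux B-score, printed positive for inhibition, exceeds three library SD while starting fluorescence stays within three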;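 further: channel opened by potassium depolarization with thallium stimulus after 20 min compound exposure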
KCNQ1 pot – human KCNQ1 channel potentiation or activation. actives 0.35% (n = 310,000). CHO-K1 KCNQ1, thallium flux FluxOR fluorescence; stronger effect = higher value. B-score at 10 µM;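 active means fluorescence ratio B-score, a plate-corrected score, at least three library SD, with initial intensity B-score within 5 SD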
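Doses: Single concentration per compound, DMSO matched to controls | Test system: KCNQ1-transfected CHO-K1 cells | Timing: 90 min dye loading and 20 min compound exposure, both at room temperature | Measured by: Kinetic FluxOR thallium fluorescence, 10-s 1-Hz baseline, 110-s post-stimulus read | Medium: Assay buffer with matched DMSO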
Numbers without * were called inactive.

Screening C=CC[C@H]1CC(C)=C[C@H](CC=C)N1C(=O)c1cc(COc2ccccc2SC)on1 returned Mot1-301 SUMO 383.8, hERG rescue -13.2, AI-2 QS modul -0.2, KCNQ1 inh 8* and KCNQ1 pot inactive.
For CCCn1c(N)c(C(=O)COC(=O)c2c(C)noc2C)c(=O)n(C)c1=O the results were KCC2 mod -0.871, Mot1-301 SUMO -0.3, hERG rescue -11.4, AI-2 QS modul 33.0, KCNQ1 inh inactive and KCNQ1 pot inactive.
Screening CNC(=O)CN(Cc1ccccc1)S(=O)(=O)c1ccc(Cl)cc1 returned Mot1-301 SUMO 1.2, hERG rescue -0.5, AI-2 QS modul 9.1, KCNQ1 inh inactive and KCNQ1 pot inactive.
Cc1oc2ccc(Br)cc2c(=O)c1-c1nn[nH]n1 was read as KCC2 mod -0.545, Mot1-301 SUMO 5.6, hERG rescue -6.2, AI-2 QS modul 9.0, KCNQ1 inh inactive and KCNQ1 pot inactive.
Screening COc1ccc(/C=C/C(=O)NCC(=O)N2CCC(N(C)CCN3CCOCC3)CC2)cc1OC returned KCC2 mod 0.447, Mot1-301 SUMO -0.7, hERG rescue -8.7, AI-2 QS modul 15.8, KCNQ1 inh inactive and KCNQ1 pot inactive.
For Cn1nc(OC(=O)Nc2ccc(Cl)cc2)cc1C(F)(F)F the results were Mot1-301 SUMO 47.9, hERG rescue -13.9, AI-2 QS modul 7.5, KCNQ1 inh 8* and KCNQ1 pot inactive.
`CC(Oc1cccnc1[N+](=O)[O-])C(=O)Nc1ccc(Cl)cn1` (stereo not drawn) gave Mot1-301 SUMO -12.8.
`O=C(Nc1ccc(F)cc1)/C(=C1/CCCCCN1)[N+](=O)[O-]` gave KCC2 mod 0.724, Mot1-301 SUMO -0.4, hERG rescue -6.3, AI-2 QS modul -2.9, KCNQ1 inh inactive and KCNQ1 pot inactive.
Screening CCN(Cc1ccccc1)S(=O)(=O)c1ccc(C(=O)N(CCCN(C)C)c2nc3c(C)c(C)ccc3s2)cc1 returned Mot1-301 SUMO 190.6, hERG rescue -19.2, AI-2 QS modul -8.1, KCNQ1 inh 8* and KCNQ1 pot inactive.
Screening C/C(=N\Nc1nc(C)c(C)s1)c1ccc([N+](=O)[O-])cc1 returned KCC2 mod 0.00086, Mot1-301 SUMO 23.5, hERG rescue 30.4*, AI-2 QS modul 5.8, KCNQ1 inh inactive and KCNQ1 pot 19*.
`O=C(CC(C(=O)O)c1cccc(Br)c1)c1ccc(Cl)cc1` (stereo not drawn) gave Mot1-301 SUMO 22.4, hERG rescue -12.7, AI-2 QS modul 27.9, KCNQ1 inh inactive and KCNQ1 pot inactive.
Screening COc1ccc2nc(/N=C/c3c(C)[nH]n(-c4ccc(C)cc4)c3=O)sc2c1 returned KCC2 mod 53.9*, Mot1-301 SUMO -14.0, hERG rescue 10.2*, AI-2 QS modul 11.0, KCNQ1 inh inactive and KCNQ1 pot 39*.
Screening COc1ccc(CCNC(=O)CCc2ccc(S(=O)(=O)NC(C)C)cc2)cc1 returned KCC2 mod -0.654, Mot1-301 SUMO 417.4, hERG rescue -12.0, AI-2 QS modul 7.4, KCNQ1 inh inactive and KCNQ1 pot inactive.
CNC(=O)/C(=C\c1ccc([N+](=O)[O-])cc1)NC(C)=O was read as KCC2 mod 0.0351, Mot1-301 SUMO 1.0, hERG rescue -2.0, AI-2 QS modul 1.8, KCNQ1 inh inactive and KCNQ1 pot inactive.
`CN1CCN(CCCc2c3c(cc4c2CCC4)CCC3)CC1` gave KCC2 mod 0.496, Mot1-301 SUMO -1.9, hERG rescue -8.3, AI-2 QS modul 12.6, KCNQ1 inh inactive and KCNQ1 pot inactive.
O=C1C=C(NCc2ccccc2)c2ccccc2C1=O was read as KCC2 mod -1.64, hERG rescue -12.6, AI-2 QS modul 78.8, KCNQ1 inh inactive and KCNQ1 pot 12*.
Screening O=C(O)/C=C/C(=O)Nc1ccc(OC(F)(F)F)cc1 returned KCC2 mod -0.25, Mot1-301 SUMO 48.1, hERG rescue -1.8, AI-2 QS modul 30.1, KCNQ1 inh inactive and KCNQ1 pot inactive.
For CCc1ccc(Nc2n[n+](-c3ccccc3)c(/C=C/c3ccccc3)s2)cc1 the results were Mot1-301 SUMO -13.9, hERG rescue -35.2, AI-2 QS modul 47.6, KCNQ1 inh 12* and KCNQ1 pot inactive.
Screening FC(F)(F)c1cnc(NNC(=S)Nc2ccc(Cl)cc2)c(Cl)c1 returned KCC2 mod 30.1*, Mot1-301 SUMO 0.7, hERG rescue -7.2, AI-2 QS modul 22.5, KCNQ1 inh inactive and KCNQ1 pot inactive.
`Cc1nn(CC(=O)Nc2sc3c(c2C#N)CCC(C(C)(C)C)C3)c(C)c1[N+](=O)[O-]` (stereo not drawn) gave Mot1-301 SUMO 263.4, hERG rescue -11.7, AI-2 QS modul 17.1, KCNQ1 inh 8* and KCNQ1 pot inactive.
CCOCCOCCC(C(=O)OCC)P(=O)(c1ccccc1)c1ccccc1 (stereo not drawn) was read as KCC2 mod 1.9, Mot1-301 SUMO 3.5, hERG rescue -8.8, AI-2 QS modul 18.8, KCNQ1 inh inactive and KCNQ1 pot inactive.
COc1cc(C(=O)OCC(=O)Nc2ccc(C)cc2)cc(OC)c1OC was read as Mot1-301 SUMO 69.2, hERG rescue -5.9, AI-2 QS modul 21.9, KCNQ1 inh inactive and KCNQ1 pot inactive.
C=CCc1c(C)nc(-c2ccccc2)nc1N/N=C/c1ccncc1 was read as KCC2 mod 1.44, Mot1-301 SUMO 57.6, hERG rescue -17.6, AI-2 QS modul 25.8, KCNQ1 inh inactive and KCNQ1 pot inactive.
CC1CCC/C=C/C(=O)c2c(O)cc(O)cc2CC(=O)O1 (stereo not drawn) was read as KCC2 mod -0.258, Mot1-301 SUMO -11.2, hERG rescue -15.8, AI-2 QS modul -35.2, KCNQ1 inh 7* and KCNQ1 pot inactive.
For Cc1ccnc(NC(=O)c2cccs2)c1 the results were KCC2 mod 0.601, Mot1-301 SUMO -1.3, hERG rescue -3.5, AI-2 QS modul 3.5, KCNQ1 inh inactive and KCNQ1 pot inactive.
For Cc1csc2c(N3CCCCC3)ncnc12 the results were KCC2 mod 1.66, Mot1-301 SUMO -17.3, hERG rescue 8.6*, AI-2 QS modul 9.4, KCNQ1 inh inactive and KCNQ1 pot inactive.
CSc1ccccc1NC(=O)CSCc1ccc(C)cc1 was read as KCC2 mod -3.86*, Mot1-301 SUMO 60.3, hERG rescue -7.7, AI-2 QS modul -0.3, KCNQ1 inh inactive and KCNQ1 pot inactive.
